The target in series [1] is Epidermal growth factor receptor (Homo sapiens, UniProt P00533). The series can be described thus: Inhibition of recombinant human GST-tagged EGFR (668 to 1210 residues) expressed in baculovirus expression system using Poly(Glu,Tyr)4:1 as substrate after 1 hr by ELISA. A general note: An ELISA detects its analyte on a solid surface through an enzyme-linked reagent.
Series [2] has as its target Epidermal growth factor receptor (Homo sapiens, UniProt P00533, L858R/T790M). The series can be described thus: Inhibition of recombinant human GST-tagged EGFR L858R/T790M double mutant expressed in baculovirus expression system using Poly(Glu,Tyr)4:1 as substrate after 1 hr by ELISA.
The species entered for series [3] is Homo sapiens. The series can be described thus: Selectivity ratio of IC50 for recombinant human GST-tagged EGFR (668 to 1210 residues) expressed in baculovirus expression system to IC50 for recombinant human GST-tagged EGFR L858R/T790M double mutant expressed in baculovirus expression system. In outline:
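ELISA-based EGFR tyrosine kinase assay run on wild-type and L858R/T790M enzymes. IC50 values come from at least three independent determinations, reported as means ± SD. Selectivity is the wild-type IC50 divided by the L858R/T790M IC50.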

Another series has as its system A-431. The experiment in a line: Cytotoxicity against human A431 cells harboring wild type EGFR assessed as reduction in cell viability after 72 hrs by SRB assay. As to conditions: A-431, 72 h. The series is classed as cell-based. In outline: (§1)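 Cell growth inhibition measured by sulforhodamine B colorimetric assay in H1975 (EGFR L858R/T790M) and A431 (overexpressed wild-type EGFR) cells; IC50 values are means ± SD of at least three independent determinations. Selectivity is taken as the A431:H1975 IC50 ratio.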
(Sulforhodamine B stains cellular protein and so reports cell mass.)

The subject of a further series is NCI-H1975. The experiment in a line: Antiproliferative activity against human NCI-H1975 cells harboring EGFR L858R/T790M double mutant after 72 hrs by SRB assay. It counts as functional, cell-based. As to conditions: NCI-H1975, 72 h. In outline: as §1
For series [4], the species on record is Homo sapiens. The series can be described thus: Selectivity index, ratio of IC50 for human A431 cells harboring wild type EGFR to IC50 for human NCI-H1975 cells harboring EGFR L858R/T790M double mutant. In outline:
as §1

Series [5] is described as follows: Aqueous solubility in pH 7.4 PBS buffer by UV-Visible spectrophotometric method. It counts as physicochemical. In a few lines:
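Solubility determined in 0.1 M PBS, pH 7.4, by UV-visible spectrophotometry.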

Each structure is given as a SMILES string. In brackets after ≈: the same amount, converted by molar mass. Bounds are passed on as bounds.

Epidermal growth factor receptor (Homo sapiens, UniProt P00533), sequence (P00533 whole entry, the tested form may be a part): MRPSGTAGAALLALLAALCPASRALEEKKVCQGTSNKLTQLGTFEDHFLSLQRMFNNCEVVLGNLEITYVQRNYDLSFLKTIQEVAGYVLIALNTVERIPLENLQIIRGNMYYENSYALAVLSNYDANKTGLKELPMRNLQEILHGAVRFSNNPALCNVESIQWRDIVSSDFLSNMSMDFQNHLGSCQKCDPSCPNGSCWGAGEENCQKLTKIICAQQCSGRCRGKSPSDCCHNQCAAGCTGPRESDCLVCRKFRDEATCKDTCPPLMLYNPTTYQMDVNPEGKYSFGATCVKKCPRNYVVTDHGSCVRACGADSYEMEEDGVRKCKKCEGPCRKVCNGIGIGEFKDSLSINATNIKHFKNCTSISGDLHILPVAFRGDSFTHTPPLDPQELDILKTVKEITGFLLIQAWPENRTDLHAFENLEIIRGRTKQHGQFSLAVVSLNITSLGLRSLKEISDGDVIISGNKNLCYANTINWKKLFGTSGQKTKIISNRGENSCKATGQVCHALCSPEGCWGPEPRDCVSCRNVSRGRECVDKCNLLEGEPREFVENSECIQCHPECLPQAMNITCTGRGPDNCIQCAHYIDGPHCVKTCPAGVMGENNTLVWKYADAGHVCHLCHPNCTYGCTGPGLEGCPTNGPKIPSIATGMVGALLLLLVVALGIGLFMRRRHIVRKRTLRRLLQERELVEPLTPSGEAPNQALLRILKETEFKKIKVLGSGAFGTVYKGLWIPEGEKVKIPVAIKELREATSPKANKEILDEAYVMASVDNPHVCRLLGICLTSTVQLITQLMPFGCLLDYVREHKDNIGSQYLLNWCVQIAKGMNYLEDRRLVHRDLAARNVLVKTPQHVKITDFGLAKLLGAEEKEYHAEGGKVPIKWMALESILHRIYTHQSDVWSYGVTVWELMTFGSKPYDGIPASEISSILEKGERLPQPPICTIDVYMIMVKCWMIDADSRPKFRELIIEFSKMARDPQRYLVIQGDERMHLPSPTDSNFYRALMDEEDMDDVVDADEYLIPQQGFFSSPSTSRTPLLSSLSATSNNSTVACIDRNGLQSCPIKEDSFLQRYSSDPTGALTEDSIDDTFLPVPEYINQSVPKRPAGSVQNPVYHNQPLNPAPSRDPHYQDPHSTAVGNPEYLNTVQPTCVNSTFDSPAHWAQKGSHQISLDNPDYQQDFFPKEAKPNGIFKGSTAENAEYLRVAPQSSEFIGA
Epidermal growth factor receptor (Homo sapiens, UniProt P00533, L858R/T790M), sequence (P00533 25-1210 T790M/L858R limits assumed): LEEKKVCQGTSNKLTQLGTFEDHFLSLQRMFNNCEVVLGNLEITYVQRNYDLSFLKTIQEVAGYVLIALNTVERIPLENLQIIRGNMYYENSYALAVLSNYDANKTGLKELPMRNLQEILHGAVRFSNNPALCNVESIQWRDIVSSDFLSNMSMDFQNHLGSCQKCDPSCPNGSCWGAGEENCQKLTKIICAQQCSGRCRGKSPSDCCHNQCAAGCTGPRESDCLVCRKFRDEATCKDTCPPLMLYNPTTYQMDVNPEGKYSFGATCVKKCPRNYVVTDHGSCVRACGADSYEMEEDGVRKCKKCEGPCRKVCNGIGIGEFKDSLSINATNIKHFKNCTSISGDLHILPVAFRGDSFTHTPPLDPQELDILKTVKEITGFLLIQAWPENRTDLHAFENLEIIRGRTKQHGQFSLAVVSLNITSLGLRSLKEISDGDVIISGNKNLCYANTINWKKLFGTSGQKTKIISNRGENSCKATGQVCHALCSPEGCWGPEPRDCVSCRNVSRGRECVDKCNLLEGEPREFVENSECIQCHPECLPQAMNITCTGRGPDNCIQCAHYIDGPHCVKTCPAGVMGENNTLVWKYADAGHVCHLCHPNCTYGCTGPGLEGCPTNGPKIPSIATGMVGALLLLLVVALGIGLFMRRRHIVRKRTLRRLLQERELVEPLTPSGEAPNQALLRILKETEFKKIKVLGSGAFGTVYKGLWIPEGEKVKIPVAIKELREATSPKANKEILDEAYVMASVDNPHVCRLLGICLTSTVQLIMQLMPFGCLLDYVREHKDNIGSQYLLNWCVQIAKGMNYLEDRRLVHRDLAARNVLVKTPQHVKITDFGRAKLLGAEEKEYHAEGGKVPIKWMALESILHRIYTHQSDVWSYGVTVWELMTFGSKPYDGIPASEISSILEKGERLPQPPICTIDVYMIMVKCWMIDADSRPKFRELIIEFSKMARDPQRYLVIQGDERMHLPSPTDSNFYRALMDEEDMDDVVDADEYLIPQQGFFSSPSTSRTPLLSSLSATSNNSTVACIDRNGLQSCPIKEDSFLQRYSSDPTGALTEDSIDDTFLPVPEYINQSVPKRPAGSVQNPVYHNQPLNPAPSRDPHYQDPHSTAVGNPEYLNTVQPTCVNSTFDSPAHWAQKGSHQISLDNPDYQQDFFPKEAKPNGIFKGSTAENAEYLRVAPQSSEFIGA

In the case of `C=CC(=O)Nc1cccc(-n2c(=O)n(C(C)C)c(=O)c3cnc(Nc4ccc(OCCN(C)C)cc4OC)nc32)c1`, the IC50 came to 227 nM in series [1], 115 nM in series [2], 3600 nM in the series on A-431 and 99 nM in the series on NCI-H1975. Besides, the Ratio IC50 in the series filed under Homo sapiens [3] stood at 2; in the series listed under Homo sapiens [4], 36. In series [5], the concentration in solution (solubility) came to 647 µg/mL (≈ 1160 µM).
With `C=CC(=O)Nc1cccc(-n2c(=O)n(C)c(=O)c3cnc(Nc4ccc(N5CCN(C(C)=O)CC5)cc4OC)nc32)c1`, the IC50 in series [1] was 180 nM; in series [2], 46 nM; with A-431 it was above 10000 nM; in the series on NCI-H1975, above 10000 nM. In the series filed under Homo sapiens [3], the Ratio IC50 was 3.9. In series [5], this compound came in with a solubility below 10 µg/mL.
Turning to `C=CC(=O)Nc1cccc(-n2c(=O)n(CC)c(=O)c3cnc(Nc4ccc(N5CCC(N(C)C)CC5)cc4OC)nc32)c1`, the IC50 in series [1] was 111 nM; in series [2], 2.5 nM; with A-431, above 10000 nM; with NCI-H1975 it was 175 nM. Also, in the series listed under Homo sapiens [3], the Ratio IC50 was 44. The solubility in series [5] was determined as 229 µg/mL (≈ 392 µM).
As for `C=CC(=O)Nc1cccc(-n2c(=O)n(CCC)c(=O)c3cnc(Nc4ccc(N5CCC(N(C)C)CC5)cc4OC)nc32)c1`, the IC50 in series [1] came out at 13 nM; in series [2] it was 0.4 nM; in the series with A-431, 4130 nM; in the series with NCI-H1975, 60 nM. For the same compound, the values for the Ratio IC50 in the series filed under Homo sapiens [3] and in the series filed under Homo sapiens [4] were 33 and 69, respectively. Also, the solubility in series [5] is 184 µg/mL (≈ 307 µM).
`C=CC(=O)Nc1cccc(-n2c(=O)n(CCCc3ccccc3)c(=O)c3cnc(Nc4ccc(N5CCC(N(C)C)CC5)cc4OC)nc32)c1`: the IC50 is 3.8 nM in series [1], 1.4 nM in series [2], 1460 nM in the series on A-431 and 358 nM in the series on NCI-H1975. The results for the Ratio IC50 in the series listed under Homo sapiens [3] and in the series filed under Homo sapiens [4] were 2.7 and 4.1, respectively. This compound had a solubility in series [5] of 104 µg/mL (≈ 154 µM).
Regarding `C=CC(=O)Nc1cccc(-n2c(=O)n(C(C)C)c(=O)c3cnc(Nc4ccc(N5CCN(C)CC5)c(OC)c4)nc32)c1`, the IC50 in series [1] is 119 nM; in series [2], 6.8 nM; in the series on A-431, 1050 nM; in the series with NCI-H1975, 37 nM. Moreover, the Ratio IC50 in the series listed under Homo sapiens [3] worked out at 18; in the series listed under Homo sapiens [4] it was 28. Further, the solubility in series [5] was 309 µg/mL (≈ 541 µM).
As for `C=CC(=O)Nc1cccc(-n2c(=O)n(C)c(=O)c3cnc(Nc4ccc(N5CCC(N(C)C)CC5)cc4OC)nc32)c1`, the IC50 amounted to 3890 nM in the series on A-431 and 230 nM with NCI-H1975. The compound also registered a solubility in series [5] of 531 µg/mL (≈ 931 µM).
As for `C=CC(=O)Nc1cccc(Nc2nc(Nc3ccc(N4CCN(C(C)=O)CC4)cc3OC)ncc2C(F)(F)F)c1` [ROCILETINIB], the IC50 with A-431 turned out to be 641 nM; with NCI-H1975 it was 31 nM.
Consider `C=CC(=O)Nc1cccc(-n2c(=O)n(C)c(=O)c3cnc(Nc4ccc(N5CCSCC5)cc4OC)nc32)c1`, for which the IC50 amounted to 314 nM in series [1], 91 nM in series [2], 8370 nM in the series with A-431 and 573 nM with NCI-H1975. For the same compound, the Ratio IC50 in the series filed under Homo sapiens [3] worked out at 3.5; in the series listed under Homo sapiens [4], 15. Further, the solubility in series [5] stood at 45 µg/mL (≈ 82.5 µM).
With `C=CC(=O)Nc1cccc(-n2c(=O)n(C(C)C)c(=O)c3cnc(Nc4ccc(N5CCC(N6CCN(C)CC6)CC5)cc4OC)nc32)c1`, the IC50 amounted to 240 nM in series [1], 14 nM in series [2], 1380 nM with A-431 and 154 nM with NCI-H1975. Moreover, the Ratio IC50 in the series filed under Homo sapiens [3] was 17; in the series listed under Homo sapiens [4] it was 9. This compound had a solubility in series [5] of 121 µg/mL (≈ 185 µM).
As for `C=CC(=O)Nc1cccc(-n2c(=O)n(Cc3ccccc3)c(=O)c3cnc(Nc4ccc(N5CCC(N(C)C)CC5)cc4OC)nc32)c1`, the IC50 in series [1] was 1.2 nM; in series [2], 1.9 nM; in the series on A-431, 3300 nM; with NCI-H1975, 278 nM. Moreover, the results for the Ratio IC50 in the series listed under Homo sapiens [3] and in the series listed under Homo sapiens [4] were 0.6 and 12, respectively. In addition, the concentration in solution in series [5] (solubility) was 137 µg/mL (≈ 212 µM).
`C=CC(=O)Nc1cccc(-n2c(=O)n(C)c(=O)c3cnc(Nc4ccc(N5CCOCC5)cc4OC)nc32)c1`: the IC50 in series [1] is 341 nM; in series [2] it was 70 nM; in the series on A-431, above 10000 nM; with NCI-H1975 it was above 10000 nM. Moreover, in the series listed under Homo sapiens [3], the Ratio IC50 came to 4.9. Moreover, the concentration in solution in series [5] (solubility) came to 61 µg/mL (≈ 115 µM).
As for `C=CC(=O)Nc1cccc(-n2c(=O)n(CCc3ccccc3)c(=O)c3cnc(Nc4ccc(N5CCC(N(C)C)CC5)cc4OC)nc32)c1`, the IC50 in series [1] stood at 0.7 nM; in series [2], 1 nM; with A-431, 2040 nM; in the series on NCI-H1975, 189 nM. In addition, the Ratio IC50 in the series filed under Homo sapiens [3] was 0.7; in the series filed under Homo sapiens [4], 11. Besides, the solubility in series [5] was 99 µg/mL (≈ 150 µM).
Consider `C=CC(=O)Nc1cccc(-n2c(=O)n(C(C)C)c(=O)c3cnc(Nc4ccc(N5CCN(C)CC5)c(C)c4)nc32)c1`, for which the IC50 in series [1] was determined as 34 nM; in series [2], 1 nM; in the series on A-431, 954 nM; in the series on NCI-H1975, 24 nM. Also, the Ratio IC50 in the series listed under Homo sapiens [3] amounted to 34; in the series listed under Homo sapiens [4], 40. Besides, in series [5], the concentration in solution (solubility) came to 280 µg/mL (≈ 505 µM).
On to `C=CC(=O)Nc1cccc(-n2c(=O)n(C)c(=O)c3cnc(Nc4ccccc4)nc32)c1`, for which the IC50 in series [1] was 82 nM; in series [2], 68 nM; in the series with A-431, above 10000 nM; in the series on NCI-H1975, 9260 nM. Besides, the Ratio IC50 in the series filed under Homo sapiens [3] came to 1.2. Besides, the solubility in series [5] is below 10 µg/mL.
`C=CC(=O)Nc1cccc(-n2c(=O)n(C(C)C)c(=O)c3cnc(Nc4ccc(N(C)CCN(C)C)cc4OC)nc32)c1`: the concentration for half-maximal inhibition (IC50) came to 121 nM in series [1], 16 nM in series [2], 1950 nM in the series on A-431 and 138 nM in the series on NCI-H1975. Besides, the Ratio IC50 in the series listed under Homo sapiens [3] was 7.6; in the series listed under Homo sapiens [4] it was 14. This compound yielded a solubility in series [5] of 1050 µg/mL (≈ 1840 µM).
Consider `C=CC(=O)Nc1cccc(-n2c(=O)n(C(C)C)c(=O)c3cnc(Nc4ccc(N5CCC(N(C)C)CC5)cc4OC)nc32)c1`, for which the IC50 was 20 nM in series [1], 0.8 nM in series [2], above 10000 nM with A-431 and 50 nM with NCI-H1975. Moreover, the Ratio IC50 in the series listed under Homo sapiens [3] is 25. In series [5], this compound came in with a solubility of 176 µg/mL (≈ 294 µM).

In general, IC50 refers to the concentration that gives 50% inhibition. Usually solubility stands for the concentration that dissolves in the medium under given conditions.

Source of the values: ChEMBL document CHEMBL4118273, “Design, Synthesis, and Biological Evaluation of Pyrimido[4,5- d]pyrimidine-2,4(1 H,3 H)-diones as Potent and Selective Epidermal Growth Factor Receptor (EGFR) Inhibitors against L858R/T790M Resistance Mutation” (J Med Chem, 2018).
